The text below walks through data of ChEMBL document CHEMBL2331550, “Design, synthesis and structure-activity relationship of novel tricyclic benzimidazolone derivatives as potent 18 kDa translocator protein (TSPO) ligands” (Bioorg Med Chem, 2013).

The structures appear in SMILES notation. ≈ marks a conversion by molar mass, not a printed value.

Series [1] is described as follows: Metabolic stability in rat liver S9 fraction assessed as compound remaining at 1 uM after 30 mins. It is filed as ADME, subcellular. The following applies: read-out: Stability.
The target in the next series is Translocator protein (Rattus norvegicus, UniProt P16257). As to the kind of experiment: Displacement of [3H]PK11195 from TSPO in Sprague-Dawley rat kidney mitochondria after 1 hr by liquid scintillation counting analysis.
Sequence of Translocator protein (P16257 whole entry, looked up): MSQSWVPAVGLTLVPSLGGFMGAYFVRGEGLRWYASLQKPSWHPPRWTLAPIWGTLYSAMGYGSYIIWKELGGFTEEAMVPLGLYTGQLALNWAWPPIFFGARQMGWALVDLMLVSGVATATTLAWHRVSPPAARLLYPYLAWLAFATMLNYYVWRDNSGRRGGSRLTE
The species entered for the next series is Rattus norvegicus. Put plainly: Displacement of [3H]flumazenil from CBR in Sprague-Dawley rat cerebral cortex membrane at 10 uM after 1 hr by liquid scintillation counting analysis. The series is classed as tissue-based. The essentials:
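Male SD rat cerebral cortex was homogenised in potassium phosphate buffer (200 mM KCl, 20 mM KOH, 20 mM KH2PO4, pH 7.4) and washed at 32,500×g. Membranes were incubated with 1.0 nM [3H]-flumazenil (final) and 10 µM test compound for 1 h at 25 °C, then GF/B-filtered and counted by scintillation. Nonspecific binding was taken with […]. Percent inhibition of specific binding was measured in duplicate.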
On the technique in general: Displacement assays read how much labelled ligand stays bound in the presence of the test substance.

A short description of series [2]: Metabolic stability in rat liver S9 fraction assessed as compound remaining at 10 uM after 30 mins. It is filed as ADME, subcellular. The following applies: read-out: Stability.
Series [3] in a line: Aqueous solubility of the compound at pH 2.5. The series is classed as physicochemical.
Series [4] in a line: Aqueous solubility of the compound at pH 7.4. The series is classed as physicochemical.
Series [5] has as its target Translocator protein (Rattus norvegicus) (UniProt P16257). Put plainly: Displacement of [3H]PK11195 from TSPO in Sprague-Dawley rat kidney mitochondria at 100 nM after 1 hr by liquid scintillation counting analysis.

Sequence of Translocator protein (Rattus norvegicus) (P16257 whole entry, looked up): as above

What is called Ki is a dissociation constant, usually derived from enzyme kinetics or from competition with a known ligand. One may read the inhibition as how much of the control response was suppressed. A low value points to a weak effect. In the case of `CN(C(=O)Cn1c(=O)n2c3c(cc(-c4ccccc4)cc31)CCC2)c1cccnc1`, the remaining at 0.5 h, 1 µM in series [1] stood at 0%. This molecule had a Ki on Translocator protein of 2.1 nM. The same molecule returned an inhibition in the series filed under Rattus norvegicus of 36%.
As to `COc1ccc(-c2cc3c4c(c2)n(CC(=O)N(C)c2ccccc2)c(=O)n4CCC3)cc1`, in series [2], the remaining at 0.5 h, 10 µM came out at 2%.
Turning to `CN(C(=O)Cn1c(=O)n2c3c(cc(-c4cccc(C(F)(F)F)c4)cc31)CCC2)c1ccccc1`, the remaining at 0.5 h, 1 µM in series [1] was 0%.
For the molecule `O=C(Cn1c(=O)n2c3c(cc(-c4ccccc4)cc31)CCC2)Nc1ccccc1`, the remaining at 0.5 h, 1 µM in series [1] is 62%. Besides, at Translocator protein, the Ki turned out to be 33 nM. The same molecule gave an inhibition in the series filed under Rattus norvegicus of 27%.
The corresponding values for `CN(C(=O)Cn1c(=O)n2c3c(cc(-c4ccccc4)cc31)OCC2)c1ccccc1` are 1%, 0.21 nM and 68%.
The corresponding values for `CN(C(=O)Cn1c(=O)n2c3c(cc(-c4ccccc4)cc31)CCC2)c1ccc(Cl)cc1` are 0%, 0.13 nM and 4%.
The like results for `CN(C(=O)Cn1c(=O)n2c3c(cc(-c4ccccc4)cc31)CCC2)c1cccc(Cl)c1` were, in that order, 0%, 0.44 nM and 3%.
Consider `CN(C(=O)Cn1c(=O)n2c3c(cc(-c4ccccn4)cc31)CCC2)c1ccccc1`, for which, in series [1], the remaining at 0.5 h, 1 µM is 0%.
The same measure, in the same setting: the result for `CN(C(=O)Cn1c(=O)n2c3c(cc(-c4ccc(C(F)(F)F)cc4)cc31)CCC2)c1ccccc1` reads 0%.
As to `CN(C(=O)Cn1c(=O)n2c3c(cc(-c4cccnc4)cc31)CCC2)c1ccccc1`, the remaining at 0.5 h, 10 µM in series [2] amounted to 0%.
Take `CN(C(=O)Cn1c(=O)n2c3c(cc(-c4ccccc4)cc31)CCC2)c1ccncc1`: the remaining at 0.5 h, 1 µM in series [1] is 0%. On Translocator protein, the Ki was 15 nM. In the series filed under Rattus norvegicus, this molecule gave an inhibition of 24%.
For the molecule `CN(C(=O)Cn1c(=O)n2c3c(cccc31)CCC2)c1ccccc1`, the remaining at 0.5 h, 10 µM in series [2] was determined as 0%.
Turning to `CN(C(=O)Cn1c(=O)n2c3c(cc(-c4ccccc4)cc31)CCCC2)c1ccccc1`, the remaining at 0.5 h, 1 µM in series [1] was 1%. Further, on Translocator protein, the Ki was 0.32 nM. For the same molecule, the inhibition in the series listed under Rattus norvegicus worked out at 30%.
For the molecule `COc1cccc(N(C)C(=O)Cn2c(=O)n3c4c(cc(-c5ccccc5)cc42)CCC3)c1`, the remaining at 0.5 h, 1 µM in series [1] is 0%. Also, affinity on Translocator protein was put at a Ki of 0.28 nM. Besides, the inhibition in the series filed under Rattus norvegicus turned out to be 6%.
By solubility is commonly meant how much of the substance goes into solution per volume. Take `CN(C(=O)Cn1c(=O)n2c3c(cc(Nc4cccnc4)cc31)CCC2)c1ccccc1`: the remaining at 0.5 h, 1 µM in series [1] worked out at 41%. The figures for the solubility in series [3] and in series [4] were greater than 1000 µg/mL and 4 µg/mL (≈ 9.67 µM), respectively.
For the molecule `CN(Cc1ccccc1)C(=O)Cn1c(=O)n2c3c(cc(-c4ccccc4)cc31)CCC2`, the remaining at 0.5 h, 1 µM in series [1] stood at 1%. Besides, the Ki at Translocator protein worked out at 0.23 nM. This molecule returned an inhibition in the series filed under Rattus norvegicus of 72%.
`COc1ccc(N(C)C(=O)Cn2c(=O)n3c4c(cc(-c5ccccc5)cc42)CCC3)cc1` had a Ki at Translocator protein of 0.73 nM. For the same molecule, the inhibition in the series filed under Rattus norvegicus was determined as 3%. For the same molecule, in series [2], the remaining at 0.5 h, 10 µM was found to be 0%.
Turning to `CN(C(=O)Cn1c(=O)n2c3c(cc(-c4ccccc4)cc31)CCC2)c1ccccc1`, the remaining at 0.5 h, 1 µM in series [1] stood at 12%. The Ki on Translocator protein turned out to be 0.94 nM. The molecule also gave an inhibition in the series listed under Rattus norvegicus of 14%.
For the molecule `COc1cccc(-c2cc3c4c(c2)n(CC(=O)N(C)c2ccccc2)c(=O)n4CCC3)c1`, in series [1], the remaining at 0.5 h, 1 µM turned out to be 1%.
As to `CN(C(=O)Cn1c(=O)n2c3c(cc(Br)cc31)CCC2)c1ccccc1`, in series [2], the remaining at 0.5 h, 10 µM is 0%.
Consider `CN(C(=O)Cn1c(=O)n2c3c(cc(-c4ccncc4)cc31)CCC2)c1ccccc1`, for which the remaining at 0.5 h, 1 µM in series [1] turned out to be 3%.
Turning to `CCCN(CCC)C(=O)Cn1c(=O)n2c3c(cc(-c4ccccc4)cc31)CCC2`, the remaining at 0.5 h, 1 µM in series [1] turned out to be 1%. In addition, at Translocator protein, affinity was put at a Ki of 1.7 nM. Also, the inhibition in the series filed under Rattus norvegicus turned out to be 11%.
Turning to `CN(C(=O)Cn1c(=O)[nH]c2ccc(-c3ccccc3)cc21)c1ccccc1`, in series [5], the inhibition came to 86%.
As to `CN(C(=O)Cn1c(=O)n(C)c2ccc(-c3ccccc3)cc21)c1ccccc1`, the inhibition in series [5] is 100%.
As for `CN(C(=O)Cn1c(=O)n2c3c(cc(-c4ccccc4)cc31)CCC2)c1ccccn1`, the remaining at 0.5 h, 1 µM in series [1] was 0%. This molecule also had a Ki on Translocator protein of 2.5 nM. The molecule further came in with an inhibition in the series listed under Rattus norvegicus of 34%.
